# High-throughput results: PubChem BioAssay, The Scripps Research Institute Molecular Screening Center
# TRPML3 agonist: human TRPML3 channel agonists, primary screen, cell-based, HEK293 TRPML3-YFP, Fluo-8 calcium fluorescence, 3 µM; Mucolipin-3 (Homo sapiens), Q8TDD5; 100% = the carbachol control signal; activation, % at 3 µM; 0.29% of 220,000 active; AID 1448, 2008;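 active = activation above its plate's cutoff, the mean activation of the plate's test wells plus 3 SD, cut at about 12% in these data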;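 also: 0% = DMSO only wells and 100% = carbachol wells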
#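 Test system: TRPML3-YFP stable HEK293 cells. Doses: single point at 3 µM. Incubation: dye loading 1 h 37 °C then 30 min ambient, 125 s read. Signal: Fluo-8 calcium dye fluorescence, ex 470-495, em 515-575 nm. Measure: percent activation from peak-to-basal fluorescence ratio, scaled between DMSO and carbachol.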
# OXTR ag: human OXTR agonists, primary screen, fluorescence, CHO-OTR cells, Fluo-8 calcium. Oxytocin receptor (Homo sapiens), P30559. Fluo-8 calcium fluorescence; normalized: DMSO 0%, oxytocin 100%. activation, % at 3 µM. 0.32% of 320,000 active. AID 2435, 2010;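 active = activation above the mean of all tested compounds plus 3 SD, cutoff set per screening run, cut at about 20% in these data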;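 also: peak over basal fluorescence ratio from a 100 s FLIPR kinetic read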
# zfTRPN1 agonist: zebrafish TRPN1 channel agonists, primary screen, cell-based, HEK293, calcium fluorescence | transient receptor potential cation channel N1 (TRPN1/NompC), Danio rerio | HEK293 zebrafish TRPN1-YFP, Fluo-8 calcium fluorescence; 100% = response to 87 µM carbachol | activation, % at 3 µM | 0.18% of 220,000 active;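 active = activation above its plate's cutoff, the mean activation of test wells on that plate plus 3 SD, cut at about 19% in these data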;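 also: 0% = DMSO alone and 100% = 87 µM carbachol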
#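 Assay system: Zebrafish TRPN1-YFP in HEK293 cells | Incubation: Dye loading 1 h at 37 °C, then 30 min room temperature | Measured by: Kinetic Fluo-8 fluorescence, ex 470-495, em 515-575 nm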
# OXTR potentiator: human OXTR potentiators, primary screen, fluorescence, CHO-OTR cells, Fluo-8 calcium; Oxytocin receptor (Homo sapiens), P30559; Fluo-8 calcium fluorescence, potentiator mode; 0% = oxytocin EC15, 100% = EC100; activation, % at 3 µM; 0.061% of 320,000 active; AID 2445, 2010;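 active = activation above that plate's cutoff, the mean activation of tested compounds plus 3 SD, cut at about 6.6% in these data, passing the limit was not always enough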;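 also: 100% uses oxytocin at 75 nM as the full agonist control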
#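 System: human OTR in CHO cells; Also added: sub-maximal oxytocin, roughly EC15; Timing: compound 6 min at room temperature before oxytocin, 100 s read; Technique: Fluo-8 intracellular calcium fluorescence, ex 470-495, em 515-575 nm; Controls: oxytocin EC15 low and EC100 high; Replication: singlicate.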
# V1aR counter: agonists of human V1a receptor, primary screen, counter-screen for OXTR agonist project, fluorescence, CHO-V1R cells; Vasopressin V1a receptor (Homo sapiens), P37288; Fluo-8 calcium fluorescence, agonist mode; 0% DMSO, 100% 3 nM vasopressin; activation, % at 3 µM; 0.25% of 320,000 active; AID 2797, 2010;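 active = activation above the mean activation of all tested compounds plus 3 SD, per screening run, cut at about 20% in these data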;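 also: signal is peak over basal fluorescence ratio across a 100 second FLIPR read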
# Target sequence (P37288 whole entry, looked up): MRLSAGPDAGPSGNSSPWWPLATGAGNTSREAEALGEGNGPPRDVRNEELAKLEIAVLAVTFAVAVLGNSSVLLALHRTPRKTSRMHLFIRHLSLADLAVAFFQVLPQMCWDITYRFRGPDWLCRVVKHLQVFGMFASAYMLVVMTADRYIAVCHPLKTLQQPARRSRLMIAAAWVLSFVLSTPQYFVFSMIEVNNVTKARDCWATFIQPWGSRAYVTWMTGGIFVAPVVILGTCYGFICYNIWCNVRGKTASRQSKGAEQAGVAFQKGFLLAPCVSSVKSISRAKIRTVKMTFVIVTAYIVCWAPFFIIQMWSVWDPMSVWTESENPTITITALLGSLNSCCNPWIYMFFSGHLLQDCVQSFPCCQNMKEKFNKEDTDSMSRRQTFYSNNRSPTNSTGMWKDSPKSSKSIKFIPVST
# V1R ag confirm: V1a receptor agonists, calcium signal, confirmation, Fluo-8 calcium fluorescence, CHO-V1R cells; shares compounds with V1aR counter; activation, % at 3 µM; 20% of 180 active; agonist;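 active = average activation exceeds primary screen hit cutoff, cut at about 21% in these data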;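 also: peak over basal fluorescence ratio during a 100 s FLIPR read; 0% = DMSO only wells and 100% = 3 nM vasopressin wells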
# OXTR counter: human OXTR agonists, counter-screen for V1R agonist project, fluorescence, CHO-OTR cells, triplicate. Fluo-8 calcium fluorescence. shares compounds with V1aR counter. activation, % at 3 µM. 10% of 180 active;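 active = mean activation over three repeats above the cutoff from the earlier oxytocin receptor agonist screen, cut at about 20% in these data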;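 also: peak over minimum fluorescence ratio within a 100 second FLIPR read; 0% = DMSO only wells and 100% = oxytocin high control wells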
# Active calls of the source: *; / = no result shown. Compounds with a hit are over-represented: about 0.58% of the library has one in this group of screens.
SMILES,TRPML3 agonist,OXTR ag,zfTRPN1 agonist,OXTR potentiator,V1aR counter,V1R ag confirm,OXTR counter
CCOC(=O)c1c(C)nc(C)c(C(=O)OCC)c1-c1ccccc1,-1,-1,-1,-2,-2,/,/
N#Cc1cccc(NC(=O)CSc2ccc3c4c(cccc24)C(=O)c2ccccc2-3)c1,3,14,3,-11,41*,107*,84*
C/C(=N/NC(=O)c1ccncc1)c1cc2ccc(O)cc2oc1=O,3,18,1,-11,30*,584*,700*
O=C(O)c1ccccc1C1=Nc2ccc(O)cc2Oc2cc(O)ccc21,2,17,5,-7,23*,27*,20*
COc1ccc(CNC(=O)C2CCCN(S(=O)(=O)c3c(C)noc3/C=C/N(C)C)C2)cc1 (configuration not stated),/,1,/,-6,2,/,/
CCn1c(SCC(=O)Nc2nccs2)nnc1-c1cccnc1,/,0,/,-6,0,/,/
COc1ccc2nc(NC(=O)Cc3ccc(OC)c(S(=O)(=O)N4CCOCC4)c3)sc2c1,1,18,1,-18,23*,1,5
CCC1CCCCN1CCCNC(=O)c1ccc(N2CCOCC2)c(NS(=O)(=O)c2ccc(OC)cc2)c1 (configuration not stated),1,1,-3,-6,21*,0,0
COc1ccccc1N1C(=O)c2cccc3c(N(C)CCO)ccc(c23)C1=O,/,18,/,-10,31*,18,11
Cc1cccc(CC2CC(=O)N(c3ccccc3)C2=O)c1 (configuration not stated),0,0,0,5,0,/,/
CCCOc1ccc(-c2c(C(=O)N/N=C/c3ccncc3)nnn2-c2nonc2N)cc1,/,9,/,-13,21*,0,0
CC(N)=Nc1ccc([N+](=O)[O-])cc1,0,1,1,-4,0,/,/
Cc1ccc(C)c(C(C)NC(=S)NCc2ccc(F)cc2)c1 (configuration not stated),/,16,/,-18,24*,5,9
C#C[C@]1(O)CC[C@H]2[C@@H]3[C@H](C)CC4=C(CCC(=O)C4)[C@H]3CC[C@@]21C,/,4,/,-22,8,/,/
Oc1c(C=C2N=c3ccccc3=N2)sc(=S)n1-c1ccccc1,0,3,1,0,1,/,/
N#C/C(=C(/O)CSc1ccccn1)c1nc2ccccc2s1,2,14,7,-15,27*,2,1
COc1ccc(C(C)NC(=S)NCc2ccc(F)cc2)cc1 (configuration not stated),/,9,/,-16,9,/,/
CCOC(=O)Nc1ccc(C(=O)c2ccncc2)cc1,/,0,/,-14,20*,0,0
CCCCCC(=O)NNC(=O)c1c(O)c2ccccc2n(CC)c1=O,1,-1,2,-6,0,/,/
COC(=O)C(NC(=O)c1ccccc1Cl)(Nc1ncc(S(=O)(=O)c2ccc([N+](=O)[O-])cc2)s1)C(F)(F)F (configuration not stated),4,19,7,-15,28*,14,16
CC(=O)Nc1cccc(C(=O)/C=C/c2ccc(/C=C/C(=O)c3cccc(NC(C)=O)c3)cc2)c1,1,2,1,-9,0,/,/
CCCCCc1ccc(OCCCC[n+]2ccc(C)cc2)c(CCCCC)c1,0,10,-1,-26,22*,13,17
CC1=NN(c2ccc(Cl)cc2)C(=O)C1C(c1cccc(O)c1)c1c(C)[nH]n(-c2ccc(Cl)cc2)c1=O (configuration not stated),3,13,3,-9,20*,2,1
CCCCCCCCCCCCOC(=O)C[N+](C)(C)C,1,4,-1,-7,26*,0,-1
COc1ccc(CCNCC(O)COc2ccc(OC)cc2C(C)(C)C)cc1 (configuration not stated),/,18,/,-12,24*,1,3
SMILES,TRPML3 agonist,OXTR ag,zfTRPN1 agonist,OXTR potentiator,V1aR counter,V1R ag confirm,OXTR counter
CN(C)c1cccc(C(=O)NNC(=O)CN2C(=O)C3CC=CCC3C2=O)c1 (configuration not stated),/,0,/,-2,0,/,/
COc1ccc(CC(=O)NNC(=O)COc2ccc(Cl)cc2C)cc1S(=O)(=O)N1CCOCC1,/,0,/,3,0,/,/
Cc1c(NC(=O)CSc2ccccc2C(=O)Nc2cccnc2)c(=O)n(-c2ccccc2)n1C,0,0,2,1,31*,-1,-1
Cc1ccc(NS(=O)(=O)c2ccc(C(=O)N3CCCCCC3)cc2)cc1,/,14,/,-12,21*,13,17
Cc1nn(-c2ccc([N+](=O)[O-])cc2)c2c1C(c1ccc(OC(F)F)cc1)N1C(=N2)C(=O)Nc2ccccc21 (configuration not stated),-1,-1,0,0,-1,/,/
COc1cc(NC(=O)Cc2nn(C)c(=O)c3ccccc23)cc(OC)c1OC,0,0,1,-7,2,/,/
CCOC(=O)c1[nH]c(C)c(C(=O)N2CCN(c3ccc(OC)cc3)CC2)c1C,1,1,0,-17,3,/,/
O=C(NC(=S)NCCc1ccccn1)c1ccco1,0,0,0,0,117*,0,0
CCCCCCCCCCC[N+](C)(C)CC/C=C1/c2ccccc2Sc2ccc(Cl)cc21,/,1,/,-13,38*,11,17
CC(=O)Nc1ccc(N2CCN(c3ccc(C(F)(F)F)cn3)CC2)nc1,0,6,1,-13,25*,2,2
CCc1cc(=O)oc2c3c(cc(OCC(=O)NCCCOC)c12)OC(C)(C)CC3,/,0,/,-7,1,/,/
COc1ccc(C2NCCc3c2[nH]c2ccccc32)cc1CN1CCc2cc(OC)c(OC)cc2C1C (configuration not stated),5,/,11,/,/,/,/
c1cc2c3c(cccc3c1)NC1(CCCCCC1)N2,1,0,-2,-8,1,/,/
O=C(O)c1ccc(N2C(=O)c3cccnc3C2=O)cc1,0,0,2,-2,0,/,/
Cc1nn(Cc2c(Cl)cccc2Cl)c(C)c1NC(=O)c1cc(C(C)C)on1,0,3,0,-7,27*,1,14
CCOC(=O)c1c(NC(=O)CC)sc2c1CCN(Cc1ccccc1)C2,/,4,/,-5,22*,3,8
C[C@@H]1CN([C@H](C)CO)C(=O)c2cc(NC(=O)Nc3ccc(C(F)(F)F)cc3)ccc2O[C@H]1CN(C)S(=O)(=O)c1cccs1,/,2,/,-6,2,/,/
CCOCCCNc1nc(C)nc2c1nnn2Cc1c(F)cccc1Cl,0,-1,0,-2,0,/,/
COc1ccc(NC(=O)CSc2nc3nc(C)cc(C)c3c(=O)[nH]2)cc1,/,-1,/,6,23*,0,-1
